Assay outcomes as filed in PubChem.
F508del corr – correctors of CFTR F508del function in bronchial epithelial cells | AID 720511 | activity (quench increase), % at 7.58 µM | CFBE cells, YFP halide quenching; stimulated with forskolin plus potentiator P3; % fluorescence drop versus neutral controls | 350,000 tested, 0.36% active;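 active means mean added fluorescence quench of at least 8% versus neutral control, with both replicates also reaching 8%; inconclusive means only one of the mean or replicate conditions met; inactive means mean below 8% and not both replicates reaching 8%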;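 further: cells transiently co-express mutant CFTR-F508del with the halide-sensitive YFP; corrector assay measuring rescue of mutant channel to the surface after 24 h compound exposure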
PGC1a acetyl inh – modulators of PGC1a acetylation; 350,000 tested, 0.17% active; inhibition, % at 15.6 µM; U2OS PGC1a acetylation, AlphaScreen anti-acetyl-lysine; with virally co-expressed GCN5 acetyltransferase;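 active means every replicate shows inhibition of at least 40%; inconclusive means mean inhibition at least 40% but some replicate below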;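 further: 0% = neutral control wells and 100% = positive control wells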
CAL PDZ FP-1 – human CAL PDZ-peptide interaction inhibition; inhibition, % at 20 µM; Q9HD26; 330,000 tested, 0.02% active; purified CAL PDZ, TMR-peptide fluorescence polarization, 1 h;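 active means highest replicate inhibition of at least 40%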;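 further: plate controls were DMSO neutral control wells for no effect and unlabeled competitor peptide control wells for full effect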
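System: purified tagged CAL PDZ domain construct (CerCALP). Schedule: 1 h incubation at room temperature before polarization reading. Medium: 25 mM sodium phosphate pH 7.4, 150 mM NaCl, TCEP, IgG, Thesit. Read-out: percent inhibition from loss of millipolarization. Measured by: FP readout, S and P plane fluorescence. Probe or stimulus: fluorescent TMR peptide probe.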
ARNT TACC3 PPI – disrupts binding between human ARNT and TACC3 | Q9Y6A5 | AlphaScreen His-ARNT PAS-B/GST-TACC3 binding, luminescence; TACC3 fragment carries E629A point mutation | inhibition, % at 9.99 µM | 390,000 tested, 0.66% active | AID 623870;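 active means mean inhibition of replicates at least 50% and at least half of replicates each reaching 50%; inconclusive means half or more replicates reach 50% but mean below 50%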;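 further: 0% = complete ARNT plus TACC3 wells and 100% = ARNT alone without TACC3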
miR-122 sensor – miR-122 inhibition in Huh7 cells | Huh7 miR-122 Renilla luciferase sensor, 48 h; neutral wells = 0, positive control = 100 | activation (reporter increase), % at 12.5 µM | 340,000 tested, 0.3% active | AID 602342;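 active means mean replicate activation score at least 90 and every replicate individually at or above 90; inconclusive means only one of the two criteria met; inactive means neither criterion met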;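 further: higher luciferase means less miR-122 activity so hits act as miR-122 inhibitors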
CAL PDZ FP-2 – inhibitors of human CAL PDZ peptide binding; purified CAL PDZ, TMR-peptide fluorescence polarization, 1 h; inhibition, % at 24.9 µM; 300,000 tested, 0.92% active;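 active means mean inhibition of at least 30% with at least half of replicates also reaching 30%; inconclusive means no clear call, values can overlap the other calls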;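 further: 0% = DMSO neutral control and 100% = excess unlabeled competitor peptide PRC23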
Starred values were filed as active, the others as inactive; ? = inconclusive; nt = not tested or not shown; + = active, no number; [ ] = remark or other dose. Most compounds without a hit are left out; they make up all but 1.7% or so of the library.

SMILES | F508del corr | PGC1a acetyl inh | CAL PDZ FP-1 | ARNT TACC3 PPI | miR-122 sensor | CAL PDZ FP-2
CC(=NNC(=S)Nc1ccc(C)cc1)c1ccccn1 | 16.0* | 0.2 | -0.3 | 61.8* | 2.8 | 0.3
CCS(=O)(=O)Nc1cc(OC)c(OC)cc1Cc1nccc2cc(OC)c(OC)cc12 | -0.2 | 0.5 | -0.9 | -2.6 | -10.1 | 65.0*
C[C@@H]1CN([C@@H](C)CO)C(=O)c2cc(NC(=O)Nc3ccccc3)ccc2O[C@@H]1CN(C)S(=O)(=O)c1ccc(Cl)cc1 | 1.1 | -6.4 | nt | 0.2 | 40.8[16.7 µM] | nt
Cc1ccc(-n2nnnc2-c2ccccc2Br)cc1 | 0.7 | 4.7 | nt | nt | 4.5 | nt
O=C(CN1CCCCC1)N=Nc1c(O)[nH]c2ccccc12 | -3.0 | nt | -1.0 | 1.6 | nt | 40.6*
S=C(NN=C(c1ccccc1)c1ccccn1)N(Cc1ccccn1)Cc1ccccn1 | 0.6 | nt | -0.1 | 66.3* | nt | -0.6
CC(C)C[C@@H](CO)NS(=O)(=O)c1c(F)cccc1F | -1.9 | nt | 3.9 | 0.9 | -5.8 | 35.2*
CCC(=O)Nc1ccc2c(c1)C(=O)N(C)C[C@H](OC)[C@@H](C)CN(Cc1ccccc1F)[C@H](C)CO2 | 0.7 | -5.4 | nt | -3.6 | nt | nt
Cc1cc(NC(=O)CSc2nnc(-c3ccncc3)n2C)n(-c2ccccc2)n1 | -5.4 | -1.0 | 0.3 | -9.4 | -3.3 | 77.4*
O=[N+]([O-])c1c(NCCCO)cc(Sc2nc3ccccc3s2)c2nonc12 | nt | 58.2* | 1.0 | 4.2 | 3.7 | -3.9
COc1cc(C(=O)Oc2c(CN3CCOCC3)cc(Cl)c3cccnc23)cc(OC)c1OC | nt | 13.3 | -0.5 | 70.3* | -26.3 | 4.3
COc1ccc(NC(=O)N(C)C[C@@H]2Oc3ccc(NC(=O)NC4CCCCC4)cc3C(=O)N([C@H](C)CO)C[C@H]2C)cc1 | -2.2 | -13.4 | nt | -2.3 | -3.3[16.7 µM] | nt
CCn1nc(C)c(CN2CCC(Oc3ccc(C(=O)N4CCCC4)cc3)CC2)c1C | 2.7 | 7.1 | -1.3 | -5.3 | -8.9 | 51.0*
CCOCCCNC(=O)c1ccc(OC(C)=O)cc1 | nt | 11.0 | -1.2 | 22.5 | -3.4 | 36.5*
CCS(=O)(=O)N1CC2(CN(Cc3ccccc3F)[C@H](CO)c3c2c2ccc(OC)cc2n3C)C1 | -3.5 | -8.4 | nt | nt | nt | nt
CCCNC(=O)Nc1ccc2c(c1)C(=O)N(C)C[C@@H](OC)[C@H](C)CN(Cc1ccncc1)[C@@H](C)CO2 | 0.1 | 17.3 | nt | -10.8 | -0.2[16.7 µM] | nt
COc1cc(S(=O)(=O)NC2CC(C)(C)NC(C)(C)C2)c(OC)cc1Cl | -0.5 | nt | 0.2 | -4.4 | 2.0 | -0.1
Cc1nc(NCCCn2ccnc2)c2ccccc2n1 | nt | -11.5 | -2.7 | -3.2 | -1.5 | 0.3
COc1cc(OC)c(N(C)S(=O)(=O)c2cccc(C(=O)OCC(=O)N3CCOCC3)c2)cc1Cl | 3.5 | nt | 6.9 | 2.5 | -6.2 | 32.4*
O=C(CCl)N=c1sccn1Cc1ccc(Cl)cc1Cl | -4.8 | 65.8* | -2.6 | -11.0 | -21.6 | -1.5
O=C(CSc1nnc(-c2ccccc2F)n1C1CCCCC1)N1CCCC1 | nt | 0.9 | -1.7 | -1.2 | -5.3 | 5.6
Cc1ccc(S(=O)(=O)c2c(N)n(Cc3ccco3)c3nc4ccccc4nc23)cc1 | nt | -6.0 | -1.9 | -22.2 | 121.4* | -0.8
CCOC(=O)C1=C(C)NC2=C(C(=O)CC(c3cccs3)C2)C1c1cccs1 (stereo not given) | nt | -28.2 | -1.3 | -4.6 | 94.6* | nt
Nc1nonc1-c1nc2ccccc2n1Cc1ccc(F)cc1Cl | nt | -27.0 | -1.7 | -5.5 | 2.4 | +
Cc1ccc(S(=O)(=O)Nc2ccc3nc(C)sc3c2)cc1 | nt | 5.1 | -1.7 | -8.6 | 14.6 | -0.4
SMILES | F508del corr | PGC1a acetyl inh | CAL PDZ FP-1 | ARNT TACC3 PPI | miR-122 sensor | CAL PDZ FP-2
Fc1cccc(Cn2cc(C(=S)N3CCCCC3)c3ccccc32)c1 | nt | 4.8 | -1.0 | -6.0 | 24.2 | -3.0
COc1cc(N=c2oc3c(C)ncc(CO)c3cc2C(N)=O)cc(OC)c1OC | -4.0 | -6.5 | -0.3 | 35.2* | -0.7 | -4.0
CC(NC(=O)c1cc(-c2ccncc2)nc2ccc(Br)cc12)C1CCCO1 (stereo not given) | -0.2 | -3.2 | -1.8 | -6.2 | 0.4 | 45.4*
COc1cc2c(c(OC)c1OC)-c1ccc(OC)c(=O)cc1C(NC(C)=O)CC2 (stereo not given) | 0.5 | -7.8 | -0.8 | -6.0 | nt | -5.7
Cn1nc(C(=O)Oc2cc(=O)n(C)c3ccccc23)c2ccccc2c1=O | 0.8 | 0.0 | 1.1 | -1.3 | nt | 36.3*
O=C(NCCCn1ccnc1)/C(=C\c1ccco1)NC(=O)c1ccco1 | 0.8 | nt | -2.2 | 57.4* | nt | -4.9
O=C(C[C@@H]1C[C@H]2c3cc(NC(=O)c4cccnc4)ccc3O[C@H]2[C@@H](CO)O1)NCc1cccnc1 | -0.1 | -0.6 | nt | -2.5 | 1.7[16.7 µM] | nt
COc1ccc2noc3c2c1C(=O)c1ccccc1-3 | 37.3* | -15.4 | 27.0 | 21.6 | -9.4 | 1.3
O=C(CSc1nc2ccccc2[nH]1)NCc1ccco1 | -2.9 | 1.7 | -2.7 | -2.5 | -1.5 | -1.2
Cc1cc(C(=O)Nc2cccc3c2O[C@H](CN(C)S(=O)(=O)c2cccs2)[C@@H](C)CN([C@@H](C)CO)C3=O)n(C)n1 | -1.9 | 7.9 | nt | -13.0 | 0.7[16.7 µM] | nt
S=C(Nc1ccc(Cl)c(Cl)c1)N1CCCC1 | 0.6 | nt | -0.1 | -0.6 | 27.2 | 7.3
COCC(=O)Nc1ccc2c(c1)OC[C@@H](C)N(C(=O)C1CCCC1)C[C@@H](C)[C@H](OC)CN(C)C2=O | -0.3 | -5.9 | nt | 4.6 | 8.8[16.7 µM] | nt
O=C(CNC(=O)c1ccccc1F)N/N=C/c1ccc2c(c1)OCO2 | -0.4 | -4.3 | -2.1 | -2.3 | 0.4 | -3.2
C[C@H]1CCCCO[C@H](CN(C)Cc2ccc(C(F)(F)F)cc2)[C@@H](C)CN([C@@H](C)CO)C(=O)c2cc(NS(=O)(=O)c3ccc(Cl)cc3)ccc2O1 | 3.3 | 2.1 | nt | 5.7 | -3.8[16.7 µM] | nt
Oc1c(Cl)cc(Cl)c2cccnc12 | 1.1 | nt | -2.2 | nt | -10.6 | -1.4
CO[C@H]1CN(C)C(=O)c2cc(NC(=O)C3CCCC3)ccc2OC[C@@H](C)N(C(=O)CC2CC2)C[C@H]1C | -0.6 | 7.6 | nt | 3.4 | 12.4[16.7 µM] | nt
COc1ccccc1-[n+]1c(C)cc(/C=C2\Sc3ccccc3N2C)cc1C | -22.9 | 9.3 | 4.1 | 3.0 | -69.5 | 52.7*
Cc1ccc2c(c1)c1ncnc(N3CCOCC3)c1n2C | nt | 0.0 | -0.7 | -2.2 | 0.5 | 42.1*
C[C@@H]1CN([C@H](C)CO)C(=O)c2cccc(NS(=O)(=O)c3cccs3)c2O[C@@H]1CN(C)Cc1ccc(-c2ccccc2)cc1 | -0.8 | -5.0 | nt | 3.6 | -0.4[16.7 µM] | nt
O=c1[nH][nH]c2c(N=Cc3ccccc3O)ccc(F)c12 | nt | -4.8 | 1.2 | 69.0* | -2.8 | -6.8
Cc1csc(NC(=O)c2cccn2C)n1 | nt | -5.5 | -0.8 | 1.9 | -1.6 | 0.2
